Results: ChEMBL document CHEMBL2069303, “Stellettin A induces endoplasmic reticulum stress in murine B16 melanoma cells” (J Nat Prod, 2012)
In brackets after ≈: the same amount, converted by molar mass. Activity calls are given as the source filed them. The rule behind the calls is not given here.

Experiments:
B16-F10 [1] = assay: Induction of endoplasmic reticulum stress in C57BL/6J mouse B16F10 cells assessed as abnormally glycosylated TRP1 level at 0.6 ug/mL incubated for 12 hrs measured 1 hr post peptide N-glycosidase F-treatment by immunoblot analysis; format: functional, cell-based
How it was run: (§1)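 Lysates of treated B16F10 cells were prepared in RIPA buffer. Protein (10 μg) was digested with 100 units endoglycosidase H or peptide N-glycosidase F at 37 °C for 1 h, then immunoblotted for TRP-1 to separate EndoH-sensitive and EndoH-resistant glycoforms.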

B16-F10 [2] = assay: Selectivity ratio of IC50 for mouse Melan-a cells to IC50 for mouse B16F10 cells; format: functional
B16-F10 [3] = assay: Induction of endoplasmic reticulum stress in C57BL/6J mouse B16F10 cells assessed as upregulation of GRP78 level at 0.625 ug/mL after 12 hrs by immunoblot analysis; format: functional, cell-based
How it was run: (§2)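 Treated B16F10 cells were PBS-washed and lysed in 50 mM Tris-Cl, 150 mM NaCl, 0.2% Triton X-100, aprotinin and PMSF, then spun at 4 °C. Protein was equalised by BCA. Lysates were run on 10% SDS-PAGE, transferred to PVDF, blocked with 2% gelatin and probed with specific primary antibodies (TRP-1 blots: 0–0.625 μg/mL for 24 h).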

B16-F10 [4] = assay: Induction of endoplasmic reticulum stress in C57BL/6J mouse B16F10 cells assessed as upregulation of HSC70 level at 0.625 ug/mL after 24 hrs by immunoblot analysis; format: functional, cell-based; how it was run: as §2
B16-F10 [5] = assay: Induction of endoplasmic reticulum stress in C57BL/6J mouse B16F10 cells assessed as immature TRP1 level at 0.6 ug/mL after 24 hrs by immunoblot analysis; format: functional, cell-based; how it was run: as §2
B16-F10 [6] = assay: Cytotoxicity against C57BL/6J mouse B16F10 cells assessed as cell viability after 24 hrs by SRB assay relative to control; format: functional
How it was run: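 B16F10 cells (20 000/0.1 mL) were given serial concentrations (0.08–5 μg/mL) for 24 h. SRB read-out: TCA fixation, 0.4% SRB staining, acetic acid rinses, solubilisation in 10 mM Tris (pH 10.5), absorbance at 570 nm. Viability expressed relative to untreated control; triplicates in at least three experiments.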

B16-F10 [7] = assay: Decrease in TRP1 level in C57BL/6J mouse B16F10 cells assessed as depigmentation after 48 hrs; format: functional, cell-based
B16-F10 [8] = assay: Induction of autophagy in C57BL/6J mouse B16F10 cells assessed as LC3-TYR colocalization at 0.625 to 2.5 ug/mL after 24 hrs by fluorescence microscopy; format: functional, cell-based
How it was run: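 B16F10 cells on sterile coverslips were exposed to 0, 0.625, 1.25 or 2.5 μg/mL for 24 h, PBS-washed and paraformaldehyde-fixed. They were co-stained with anti-tyrosinase and anti-LC3, then AlexaFluor-488/594 secondary IgG. DAPI counterstain. Confocal microscopy used to score yellow overlap.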

HaCaT [9] = assay: Selectivity ratio of IC50 for human HaCaT cells to IC50 for mouse B16F10 cells; format: functional
HaCaT [10] = assay: Selectivity ratio of IC50 for human HaCaT cells to IC50 for mouse TM3 cells; format: functional
HT-29 [11] = assay: Selectivity ratio of IC50 for human HT-29 cells to IC50 for mouse B16F10 cells; format: functional
B16-F10 [12] = assay: Cytotoxicity against C57BL/6J mouse B16F10 cells after 24 hrs by SRB assay; format: functional, cell-based; conditions: B16-F10, 24 h
How it was run: (§3)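 B16F10 and TM3 cells in 96-well plates were exposed to serial dilutions (0.08–5 μg/mL) for 24 or 48 h. Proteins were fixed with 50% TCA, stained with 0.4% SRB in 1% acetic acid, rinsed with 1% acetic acid, and the dye was dissolved in 10 mM Tris base (pH 10.5). Absorbance was read at 570 nm. Triplicates in at least three separate experiments; IC50 from concentration–response.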

HT-29 [13] = assay: Selectivity ratio of IC50 for human HT-29 cells to IC50 for mouse TM3 cells; format: functional
B16-F10 [14] = assay: Cytotoxicity against C57BL/6J mouse B16F10 cells after 48 hrs by SRB assay; format: functional, cell-based; conditions: B16-F10, 48 h; how it was run: as §3
B16-F10 [15] = assay: Induction of endoplasmic reticulum stress in C57BL/6J mouse B16F10 cells assessed as upregulation of GRP78 level after 24 hrs by immunofluorescence staining method; format: functional, cell-based
How it was run: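 B16F10 cells (20 000/mL) on gelatinized coverslips were treated with 0, 0.31, 0.625, 1.25 or 2.5 μg/mL for 24 h. Fixed in 4% paraformaldehyde and immunostained for GRP78, with Alexa-594-conjugated secondary IgG. DAPI counterstain; confocal imaging.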

B16-F10 [16] = assay: Induction of endoplasmic reticulum stress in C57BL/6J mouse B16F10 cells assessed as immature TRP1 level at 0.6 ug/mL incubated for 12 to 24 hrs measured 1 hr post endoglycosidase H-treatment by immunoblot analysis; format: functional, cell-based; how it was run: as §1
[17] = Selectivity ratio of IC50 for mouse Melan-a cells to IC50 for mouse TM3 cells; format: functional
B16-F10 [18] = assay: Induction of endoplasmic reticulum stress in C57BL/6J mouse B16F10 cells assessed as upregulation of GRP78 level at 0.625 ug/mL after 24 hrs by immunoblot analysis; format: functional, cell-based; how it was run: as §2
B16-F10 [19] = assay: Induction of apoptosis in C57BL/6J mouse B16F10 cells assessed as Bcl2 activation at 0.6 ug/mL up to 48 hrs by immunoblot analysis; format: functional, cell-based
[20] = Cytotoxicity against mouse TM3 cells after 48 hrs by SRB assay; format: functional, cell-based; conditions: TM3, 48 h; how it was run: as §3
B16-F10 [21] = assay: Induction of endoplasmic reticulum stress in C57BL/6J mouse B16F10 cells assessed as deglycosylated TRP1 level at 0.6 ug/mL after 24 hrs by immunoblot analysis; format: functional, cell-based; how it was run: as §2
B16-F10 [22] = assay: Induction of endoplasmic reticulum stress in C57BL/6J mouse B16F10 cells assessed as upregulation of HSC70 level at 0.625 ug/mL after 12 hrs by immunoblot analysis; format: functional, cell-based; how it was run: as §2
B16-F10 [23] = assay: Induction of autophagy in C57BL/6J mouse B16F10 cells assessed as LC32 accumulation at 0.6 ug/mL by immunoblot analysis; format: functional, cell-based; how it was run: as §2

For `C\C(=C/C=C/C(C)=C1/C(=O)C[C@H]2[C@@]3(C)CCC(=O)C(C)(C)[C@@H]3CC[C@]12C)c1ccc(C)c(=O)o1` [STELLETIN A], the Activity (B16-F10 [1]) was “Active”, the “Ratio IC50” value (B16-F10 [2]) was 10 and the Activity (B16-F10 [3]) was “Active”. For the same compound, the Activity (B16-F10 [4]) was “inactive”, the Activity (B16-F10 [5]) was “Active” and the Activity (B16-F10 [6]) was 70%. The Activity (B16-F10 [7]) was “Active”, the Activity (B16-F10 [8]) was “Active” and the “Ratio IC50” value (HaCaT [9]) was 10. The “Ratio IC50” value (HaCaT [10]) was 10, the “Ratio IC50” value (HT-29 [11]) was 10 and the IC50 (B16-F10 [12]) was 2 µg/mL (≈ 4.32 µM). The “Ratio IC50” value (HT-29 [13]) was 10, the IC50 (B16-F10 [14]) was 0.15 µg/mL (≈ 0.324 µM) and the Activity (B16-F10 [15]) was “Dose-dependent effect”. The Activity (B16-F10 [16]) was “Active”, the “Ratio IC50” value [17] was 10 and the Activity (B16-F10 [18]) was “inactive”. The Activity (B16-F10 [19]) was “inactive”, the IC50 [20] was 0.8 µg/mL (≈ 1.73 µM) and the Activity (B16-F10 [21]) was “Active”. For the same compound, the Activity (B16-F10 [22]) was “Active” and the Activity (B16-F10 [23]) was “Active”.
